Data taken from ChEMBL document CHEMBL3352515, “Design, synthesis, antiviral and cytostatic activity of ω-(1H-1,2,3-triazol-1-yl)(polyhydroxy)alkylphosphonates as acyclic nucleotide analogues” (Bioorg Med Chem, 2014).
The source made the active and inactive calls. No cut-off for these calls is given here.

Legend:
HeLa = assay: Cytostatic activity against human HeLa cells assessed as inhibition of proliferation after 72 hrs by Coulter cell counting method; type: functional, cell-based
Summary of the method: (§1)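 (5–7.5) × 10⁴ tumor cells per well were exposed to test compound at 37 °C in humidified CO₂. Incubation ran 48 h for L1210 and 72 h for CEM and HeLa. Cells were then counted in a Coulter counter. IC₅₀ is the concentration that inhibits cell proliferation by 50%.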

CCRF-CEM = assay: Cytostatic activity against human CEM cells assessed as inhibition of proliferation after 72 hrs by Coulter cell counting method; type: functional, cell-based; summary of the method: as §1
L1210 = assay: Cytostatic activity against mouse L1210 cells assessed as inhibition of proliferation after 48 hrs by Coulter cell counting method; type: functional, cell-based; settings: L1210, 48 h; summary of the method: as §1
Influenza A virus H3N2 = assay: Antiviral activity against Influenza A virus H3N2 infected in MDCK cells assessed as inhibition of virus-induced cytopathogenicity; type: functional, organism-based
Summary of the method: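 Confluent MDCK cell cultures were infected in the presence of varying compound concentrations. Cytopathicity was recorded once complete in untreated virus-infected controls, scored visually and by MTS colorimetric assay. EC50 is the concentration that reduced virus-induced cytopathogenicity by 50%.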

[1] = Cytotoxicity against MDCK cells assessed as reduction in cell viability by MTS assay; type: cell-based, Canis lupus familiaris; settings: dog
Summary of the method: (§2)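 Uninfected host cells were exposed to test compound, and viability was read by the colorimetric MTS assay. CC₅₀ is the concentration causing a 50% decrease in cell viability.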

Felid alphaherpesvirus 1 = assay: Antiviral activity against Feline herpesvirus 1 infected in HEL cells assessed as inhibition of virus-induced cytopathogenicity; type: functional, organism-based; settings: for EC50: Felid alphaherpesvirus 1, HEL
Summary of the method: (§3)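 Confluent host-cell monolayers in 96-well plates were inoculated with 100 CCID₅₀ of virus while exposed to a range of test compound concentrations. Cytopathic effect was scored once it was complete in untreated infected controls. EC₅₀ is the concentration that reduces virus-induced cytopathogenicity by 50%.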

[2] = Cytotoxicity against feline CRFK cells assessed as reduction in cell viability by MTS assay; type: cell-based, Felis catus; settings: cat; summary of the method: as §2
Human alphaherpesvirus 1 = assay: Antiviral activity against HSV-1 infected in HEL cells assessed as inhibition of virus-induced cytopathogenicity; type: functional, organism-based; summary of the method: as §3
Human alphaherpesvirus 2 = assay: Antiviral activity against HSV-2 infected in HEL cells assessed as inhibition of virus-induced cytopathogenicity; type: functional, organism-based; summary of the method: as §3
[3] = test system: Vesicular stomatitis virus; assay: Antiviral activity against Vesicular stomatitis virus infected in HeLa cells assessed as inhibition of virus-induced cytopathogenicity; type: functional, organism-based
Summary of the method: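 HeLa cell monolayers (confluent) were infected with 100 CCID50 of VSV in the presence of serial compound concentrations. Viral cytopathicity was read when complete in untreated infected controls. EC50 is the concentration that reduced virus-induced cytopathogenicity by 50%.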

Human alphaherpesvirus 3 = assay: Antiviral activity against Thymidine kinase-positive Varicella-zoster virus Oka infected in HEL assessed as reduction in virus plaque formation; type: functional, organism-based; settings: Human alphaherpesvirus 3, strain Oka vaccine
Summary of the method: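 Confluent HEL fibroblast cultures were inoculated with 20 PFU of VZV together with varying compound concentrations. Plaque formation was recorded once complete in untreated infected controls. EC50 is the concentration that reduced viral plaque formation by 50%.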

[4] = test system: Respiratory syncytial virus; assay: Antiviral activity against Respiratory syncytial virus infected in HeLa cells assessed as inhibition of virus-induced cytopathogenicity; type: functional, organism-based; summary of the method: as §3

Row | SMILES | IC50 (HeLa) [µM] | IC50 (CCRF-CEM) [µM] | IC50 (L1210) [µM] | also measured
1 | Cn1cnc2c1c(=O)n(Cc1cn(C[C@H]3OC(C)(C)O[C@H]3[C@@H](O)P(=O)(OCc3ccccc3)OCc3ccccc3)nn1)c(=O)n2C | > 200 | 115 | 86 | –
2 | Cc1cn(Cc2cn(C[C@H](OCc3ccccc3)[C@@H](O)P(=O)(OCc3ccccc3)OCc3ccccc3)nn2)c(=O)[nH]c1=O | > 200 | > 200 | > 200 | EC50 (Influenza A virus H3N2): 20 µM; CC50 [1]: > 100 µM; MCC [1]: > 100 µM
3 | Cn1cnc2c1c(=O)n(Cc1cn(C[C@H](OCc3ccccc3)[C@H](O)P(=O)(OCc3ccccc3)OCc3ccccc3)nn1)c(=O)n2C | 76 | 68 | 58 | –
4 | Cc1cn(Cc2cn(C[C@H]3OC(C)(C)O[C@H]3[C@@H](O)P(=O)(OCc3ccccc3)OCc3ccccc3)nn2)c(=O)[nH]c1=O | > 200 | > 200 | 122 | –
5 | CC1(C)O[C@@H]([C@@H](O)P(=O)(OCc2ccccc2)OCc2ccccc2)[C@H](Cn2cc(Cn3ccc(=O)[nH]c3=O)nn2)O1 | 118 | > 200 | > 200 | –
6 | CC1(C)O[C@@H]([C@@H](O)P(=O)(OCc2ccccc2)OCc2ccccc2)[C@H](Cn2cc(Cn3cnc4c(N)ncnc43)nn2)O1 | – | > 200 | > 200 | –
7 | O=C(c1ccccc1)n1c(=O)c2ccccc2n(Cc2cn(C[C@H](OCc3ccccc3)[C@H](O)P(=O)(OCc3ccccc3)OCc3ccccc3)nn2)c1=O | 5.1 | 4.7 | 4.7 | EC50 (Felid alphaherpesvirus 1): 4 µM; MCC [2]: ≥ 4 µM; EC50 (Human alphaherpesvirus 1; Human alphaherpesvirus 1, HEL): 2.9 µM; EC50 (Human alphaherpesvirus 2; Human alphaherpesvirus 2, HEL): 4 µM
8 | Cn1c(=O)c2c(nc(Cl)n2Cc2cn(C[C@H](OCc3ccccc3)[C@@H](O)P(=O)(OCc3ccccc3)OCc3ccccc3)nn2)n(C)c1=O | > 200 | 27 | 70 | –
9 | CC(=O)Nc1ccn(Cc2cn(C[C@H](OCc3ccccc3)[C@@H](O)P(=O)(OCc3ccccc3)OCc3ccccc3)nn2)c(=O)n1 | > 200 | 169 | 153 | –
10 | O=c1cnn(Cc2cn(C[C@H](OCc3ccccc3)[C@H](O)P(=O)(OCc3ccccc3)OCc3ccccc3)nn2)c(=O)[nH]1 | 122 | 81 | 71 | –
11 | O=C(c1ccccc1)n1c(=O)ccn(Cc2cn(C[C@H](OCc3ccccc3)[C@H](O)P(=O)(OCc3ccccc3)OCc3ccccc3)nn2)c1=O | 57 | 21 | 21 | inhibition (Human alphaherpesvirus 1): inactive; inhibition (Human alphaherpesvirus 2): inactive
12 | CC(=O)Nc1ccn(Cc2cn(C[C@H]3OC(C)(C)O[C@H]3[C@@H](O)P(=O)(OCc3ccccc3)OCc3ccccc3)nn2)c(=O)n1 | > 200 | > 200 | > 200 | –
13 | Nc1ncnc2c1ncn2Cc1cn(C[C@H](OCc2ccccc2)[C@@H](O)P(=O)(OCc2ccccc2)OCc2ccccc2)nn1 | 81 | 78 | 66 | –
14 | Cn1cnc2c1c(=O)n(Cc1cn(C[C@H](OCc3ccccc3)[C@@H](O)P(=O)(OCc3ccccc3)OCc3ccccc3)nn1)c(=O)n2C | 78 | 82 | 71 | –
15 | CC1(C)O[C@@H]([C@@H](O)P(=O)(OCc2ccccc2)OCc2ccccc2)[C@@H](Cn2cc(Cn3cnc4c(N)ncnc43)nn2)O1 | > 200 | 140 | 98 | –
16 | CC(=O)c1cn(Cc2cn(C[C@H](OCc3ccccc3)[C@H](O)P(=O)(OCc3ccccc3)OCc3ccccc3)nn2)c2ccccc12 | 13 | 16 | 15 | –
17 | Cn1c(=O)c2c(ncn2Cc2cn(C[C@H](OCc3ccccc3)[C@@H](O)P(=O)(OCc3ccccc3)OCc3ccccc3)nn2)n(C)c1=O | 79 | 71 | 71 | –
18 | O=c1ccccn1Cc1cn(C[C@H](OCc2ccccc2)[C@@H](O)P(=O)(OCc2ccccc2)OCc2ccccc2)nn1 | 45 | 90 | 63 | –
19 | Cc1cn(Cc2cn(C[C@H](O)[C@@H](O)P(=O)(O)O)nn2)c(=O)[nH]c1=O | > 200 | > 200 | > 200 | –
20 | CC(=O)Nc1ccn(Cc2cn(C[C@H](OCc3ccccc3)[C@H](O)P(=O)(OCc3ccccc3)OCc3ccccc3)nn2)c(=O)n1 | 160 | 82 | 96 | –

Row | SMILES | IC50 (HeLa) [µM] | IC50 (CCRF-CEM) [µM] | IC50 (L1210) [µM] | also measured
21 | O=C(c1ccccc1)n1c(=O)ccn(Cc2cn(C[C@H](O)[C@@H](O)P(=O)(O)O)nn2)c1=O | > 200 | > 200 | > 200 | –
22 | Cn1c(=O)c2c(nc(Cl)n2Cc2cn(C[C@@H]3OC(C)(C)O[C@H]3[C@@H](O)P(=O)(OCc3ccccc3)OCc3ccccc3)nn2)n(C)c1=O | > 200 | > 200 | > 200 | –
23 | Cc1cn(Cc2cn(C[C@H](OCc3ccccc3)[C@H](O)P(=O)(OCc3ccccc3)OCc3ccccc3)nn2)c(=O)[nH]c1=O | 64 | 83 | 85 | –
24 | NC(=O)c1ncn([C@@H]2O[C@H](CO)[C@@H](O)[C@H]2O)n1 [RIBAVIRIN] | – | – | – | EC50 [3]: 17 µM
25 | Cn1c(=O)c2c(nc(Cl)n2Cc2cn(C[C@H]3OC(C)(C)O[C@H]3[C@@H](O)P(=O)(OCc3ccccc3)OCc3ccccc3)nn2)n(C)c1=O | 85 | 51 | 58 | EC50 (Human alphaherpesvirus 3): 55.7 µM
26 | Cn1cnc2c1c(=O)n(Cc1cn(C[C@@H]3OC(C)(C)O[C@H]3[C@@H](O)P(=O)(OCc3ccccc3)OCc3ccccc3)nn1)c(=O)n2C | > 200 | 142 | 145 | –
27 | O=C(c1ccccc1)n1c(=O)ccn(Cc2cn(C[C@H](OCc3ccccc3)[C@@H](O)P(=O)(OCc3ccccc3)OCc3ccccc3)nn2)c1=O | 76 | 21 | 26 | EC50 ([4]; human respiratory syncytial virus): 12 µM; EC50 [3]: 9 µM
28 | O=C(c1ccccc1)n1c(=O)c2ccccc2n(Cc2cn(C[C@H](OCc3ccccc3)[C@@H](O)P(=O)(OCc3ccccc3)OCc3ccccc3)nn2)c1=O | 7.1 | 4.7 | 4.1 | inhibition [4]: inactive; inhibition [3]: inactive
29 | Cn1c(=O)c2c(nc(Cl)n2Cc2cn(C[C@H](OCc3ccccc3)[C@H](O)P(=O)(OCc3ccccc3)OCc3ccccc3)nn2)n(C)c1=O | 86 | 25 | 22 | –
30 | Cn1c(=O)c2c(ncn2Cc2cn(C[C@H](OCc3ccccc3)[C@H](O)P(=O)(OCc3ccccc3)OCc3ccccc3)nn2)n(C)c1=O | 83 | 72 | 56 | –
31 | Cn1c(=O)c2c(ncn2Cc2cn(C[C@H]3OC(C)(C)O[C@H]3[C@@H](O)P(=O)(OCc3ccccc3)OCc3ccccc3)nn2)n(C)c1=O | > 200 | > 200 | > 200 | –
32 | Cc1cn(Cc2cn(C[C@@H]3OC(C)(C)O[C@H]3[C@@H](O)P(=O)(OCc3ccccc3)OCc3ccccc3)nn2)c(=O)[nH]c1=O | 107 | > 200 | 139 | –
33 | Nc1ncnc2c1ncn2Cc1cn(C[C@H](OCc2ccccc2)[C@H](O)P(=O)(OCc2ccccc2)OCc2ccccc2)nn1 | 80 | 76 | 46 | –
34 | O=c1ccccn1Cc1cn(C[C@H](OCc2ccccc2)[C@H](O)P(=O)(OCc2ccccc2)OCc2ccccc2)nn1 | 28 | 101 | 76 | –
35 | CCOP(=O)(CCCn1cc(Cn2c(=O)n(C(=O)c3ccccc3)c(=O)c3ccccc32)nn1)OCC | – | – | – | EC50 (Felid alphaherpesvirus 1): 24 µM
36 | O=c1ccn(Cc2cn(C[C@H](OCc3ccccc3)[C@H](O)P(=O)(OCc3ccccc3)OCc3ccccc3)nn2)c(=O)[nH]1 | 66 | 91 | 86 | inhibition (Felid alphaherpesvirus 1): inactive
37 | O=c1ccn(Cc2cn(C[C@H](OCc3ccccc3)[C@@H](O)P(=O)(OCc3ccccc3)OCc3ccccc3)nn2)c(=O)[nH]1 | > 200 | > 200 | > 200 | –
38 | CC(=O)c1cn(Cc2cn(C[C@H](OCc3ccccc3)[C@@H](O)P(=O)(OCc3ccccc3)OCc3ccccc3)nn2)c2ccccc12 | > 200 | > 200 | > 200 | –
39 | CC1(C)O[C@@H]([C@@H](O)P(=O)(OCc2ccccc2)OCc2ccccc2)[C@@H](Cn2cc(Cn3ccc(=O)[nH]c3=O)nn2)O1 | > 200 | > 200 | > 200 | –
40 | CC(=O)Nc1ccn(Cc2cn(C[C@@H]3OC(C)(C)O[C@H]3[C@@H](O)P(=O)(OCc3ccccc3)OCc3ccccc3)nn2)c(=O)n1 | > 200 | > 200 | > 200 | –
